Data set [1] relates to COS-7. The data set is described as follows: Cytotoxicity against African green monkey COS7 cells assessed as effect on metabolic activity at 10 uM measured after 72 hrs by MTT assay. It counts as ADME, cell-based. To be noted: chlorocebus aethiops, cos-7, 72 h. The essentials: (§1)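 COS-7 cells seeded at 2×10^3 per well in triplicate, grown 24 h, then exposed to test agent or DMSO vehicle (final DMSO ≤0.1%) for 72 h. Metabolic activity read with a modified MTT (EZ4U) kit. Background from FCS-containing medium plus substrate subtracted. Expressed relative to vehicle control set to 100%. Mean +SD of ≥3 independent experiments.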
A general note: Formazan colour is commonly taken as a measure of viable cells.

The test system of data set [2] is COS-7. Nature of the data set: Cytotoxicity against African green monkey COS7 cells assessed as effect on metabolic activity at 20 uM measured after 72 hrs by MTT assay. Format: ADME, cell-based. To be noted: chlorocebus aethiops, cos-7, 72 h. The essentials:
as §1

A short description of data set [3]: Cytotoxicity against human HS5 cells assessed as cell death at 10 uM measured after 72 hrs by Propidium iodide stain based FACS analysis. To be noted: hs5, 72 h. In outline: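 HS-5 cells seeded at 0.5×10^5 per well and treated with compound or DMSO vehicle (final DMSO ≤0.1%) for 72 h. Harvested cells stained with PI/Triton-X100 for 2 h at 4 °C. Dead cells were counted by flow cytometry as nuclei in the sub-G1 window. Mean +SEM of ≥3 independent experiments.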
A general note: A flow cytometer gives signals particle by particle.

Data set [4] can be described thus: Modulation of cell death in imatinib-resistant human K562 cells assessed by increase in imatinib-mediated cell death in presence of presence of imatinib measured after 72 hrs by Propidium iodide stain based FACS assay (reference value: 17%). Format: functional.
Data set [5] deals with T1, Signal transducer and activator of transcription 5A (Homo sapiens) (UniProt P42229).
T1 sequence (whole entry): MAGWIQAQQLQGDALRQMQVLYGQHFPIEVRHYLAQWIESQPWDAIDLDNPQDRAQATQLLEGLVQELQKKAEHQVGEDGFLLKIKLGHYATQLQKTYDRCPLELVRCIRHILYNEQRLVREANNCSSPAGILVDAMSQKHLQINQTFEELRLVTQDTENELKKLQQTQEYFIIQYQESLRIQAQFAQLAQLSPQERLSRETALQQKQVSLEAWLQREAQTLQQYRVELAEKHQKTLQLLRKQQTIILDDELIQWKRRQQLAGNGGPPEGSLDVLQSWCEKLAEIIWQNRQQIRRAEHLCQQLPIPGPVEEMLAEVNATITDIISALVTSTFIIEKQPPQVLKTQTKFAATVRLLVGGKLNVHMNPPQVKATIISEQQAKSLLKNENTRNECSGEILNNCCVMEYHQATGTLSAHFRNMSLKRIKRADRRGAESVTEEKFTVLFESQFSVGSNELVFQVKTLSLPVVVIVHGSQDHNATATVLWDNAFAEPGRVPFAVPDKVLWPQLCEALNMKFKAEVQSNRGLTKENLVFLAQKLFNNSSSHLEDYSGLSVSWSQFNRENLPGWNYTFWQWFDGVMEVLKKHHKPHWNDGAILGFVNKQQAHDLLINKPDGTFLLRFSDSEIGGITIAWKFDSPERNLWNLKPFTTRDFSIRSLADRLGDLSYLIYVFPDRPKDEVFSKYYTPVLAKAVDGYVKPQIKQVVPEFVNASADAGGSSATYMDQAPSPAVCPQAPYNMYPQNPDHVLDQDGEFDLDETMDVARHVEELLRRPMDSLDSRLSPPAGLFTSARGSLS
The data set is described as follows: Inhibition of STAT5 phosphorylation in imatinib-resistant human K562 cells in presence of imatinib at 10 uM measured after 6 hrs by Western blot assay. It counts as cell-based. The essentials:
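K562-resistant cells (a doxorubicin-resistant K562 subclone, KD225) kept in RPMI 1640 with 10% FCS. Cells received 1 µM imatinib alone or with 10 µM compound for 6 h. Immunoblots were probed for STAT5 and for pSTAT5 (Tyr694/699), with GAPDH as loading control, and developed by ECL. Densitometry was normalised to the imatinib-only control set to 100%.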

Data set [6] addresses T1, Signal transducer and activator of transcription 5A (Homo sapiens). Nature of the data set: Inhibition of STAT5 in imatinib-resistant human K562 cells assessed as effect on STAT5 expression in presence of imatinib at 10 uM measured after 6 hrs by Western blot assay. It counts as cell-based. (In general: In western blotting, separated proteins are transferred to a membrane and probed.)

The target in data set [7] is T2, Peroxisome proliferator-activated receptor gamma (Homo sapiens, UniProt P37231).
T2 sequence (P37231 whole entry): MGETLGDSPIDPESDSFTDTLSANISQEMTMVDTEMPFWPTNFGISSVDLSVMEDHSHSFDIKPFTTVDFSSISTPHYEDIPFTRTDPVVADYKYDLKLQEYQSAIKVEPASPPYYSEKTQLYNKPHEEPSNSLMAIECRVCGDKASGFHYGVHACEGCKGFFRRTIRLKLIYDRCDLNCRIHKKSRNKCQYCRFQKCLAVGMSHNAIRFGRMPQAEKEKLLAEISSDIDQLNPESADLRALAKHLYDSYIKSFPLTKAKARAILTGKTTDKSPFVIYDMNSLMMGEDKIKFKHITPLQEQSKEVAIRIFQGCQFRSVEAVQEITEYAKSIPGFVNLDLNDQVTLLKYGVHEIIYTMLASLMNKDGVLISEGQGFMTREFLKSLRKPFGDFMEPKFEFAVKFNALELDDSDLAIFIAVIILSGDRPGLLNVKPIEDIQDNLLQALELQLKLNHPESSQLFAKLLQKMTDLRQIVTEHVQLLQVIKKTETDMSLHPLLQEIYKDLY
The data set is described as follows: Agonist activity at human PPARgammaDEF receptor expressed in african green monkey COS7 cells transfected with pGal5-TK-pGL3/pRenilla-CMV assessed as intrinsic activity measured after 39 hrs by dual luciferase reporter assay. Format: cell-based.

The nature of data set [8]: Modulation of cell death in imatinib-resistant human K562 cells assessed by increase in imatinib-mediated cell death in presence of presence of imatinib at 2.5 uM measured after 72 hrs by Propidium iodide stain based FACS assay (reference value: 17%). Format: functional.

Molecules are shown by their SMILES. Active and inactive are the calls of the source. The rule behind the calls is not given here.

In the case of `CCCc1nc(C(C)(C)O)c(C(=O)O)n1Cc1ccc(-c2ccccc2-c2nnn[nH]2)cc1` [OLMESARTAN], the Activity entry (in the data set with COS-7 [1]; in the data set on COS-7 [2]; in data set [3]) was “Non-Toxic” each time.

With `CCCCC1=NC2(CCCC2)C(=O)N1Cc1ccc(-c2ccccc2-c2nnn[nH]2)cc1` [IRBESARTAN], the Activity result with COS-7 [1] is listed as “Non-Toxic”; in data set [4], 31%; in the data set on COS-7 [2] it was “Non-Toxic”; in data set [3], “Non-Toxic”.

For the compound `CCCc1nc2c(C(=O)O)cccc2n1Cc1ccc(-c2ccccc2C(=O)O)cc1`, the Activity entry in the data set with COS-7 [1] is given as “Non-Toxic”; in data set [4], 12%; in the data set on COS-7 [2], “Non-Toxic”; in data set [3] it was “Non-Toxic”. The inhibition result in data set [5] and in data set [6] was “inactive” throughout.

For the compound `CCCc1nc(C(C)(C)O)c(C(=O)OCc2oc(=O)oc2C)n1Cc1ccc(-c2ccccc2-c2nnn[nH]2)cc1` [OLMESARTAN MEDOXOMIL], the Activity result (in the data set on COS-7 [1]; in the data set with COS-7 [2]; in data set [3]) was “Non-Toxic” each time.

For the compound `CCCc1nc2c(C(=O)O)cccc2n1Cc1ccc(-c2ccccc2C(=O)OC)cc1`, the Activity entry in the data set with COS-7 [1] is recorded as “Non-Toxic”; in data set [4], 56%; with COS-7 [2], “Non-Toxic”; in data set [3], “Non-Toxic”. Besides, the inhibition entry in data set [5] was “Active”. The inhibition result in data set [6] was “inactive”.

What is called EC50 is the concentration needed to bring the measured effect to its halfway point. Turning to `CCCc1nc2c(C)cc(-c3nc4ccccc4n3C)cc2n1Cc1ccc(-c2ccccc2C(N)=O)cc1`, the Activity result with COS-7 [1] was “Non-Toxic”; in data set [4], 89%; in the data set with COS-7 [2], “Non-Toxic”; in data set [3] it was “Non-Toxic”; in data set [8] it was 50%. The EC50 in data set [7] was 9.1 µM. Moreover, in data set [5], the inhibition entry was “Active”. Besides, the inhibition result in data set [6] is “inactive”.

As to `CCCc1nc2c(C)cc(-c3nc4ccccc4n3C)cc2n1Cc1ccc(-c2ccccc2C(=O)O)cc1` [TELMISARTAN], the Activity result is given as “Non-Toxic” in the data set on COS-7 [1], 63% in data set [4], “Non-Toxic” with COS-7 [2] and “Non-Toxic” in data set [3]. For the same compound, in data set [5], the inhibition entry is “Active”. Besides, the inhibition result in data set [6] was “inactive”.

`CCCc1nc2cccc(C(=O)OC)c2n1Cc1ccc(-c2ccccc2C(=O)OC)cc1`: the Activity entry in the data set with COS-7 [1] is “Non-Toxic”; in data set [4], 83%; in the data set with COS-7 [2] it was “Non-Toxic”; in data set [3] it was “Non-Toxic”; in data set [8], 50%. The inhibition result in data set [5] is “Active”. Also, the inhibition result in data set [6] is “inactive”.

As for `CCOc1nc2cccc(C(=O)OC(C)OC(=O)OC3CCCCC3)c2n1Cc1ccc(-c2ccccc2-c2nnn[nH]2)cc1` (centres undefined) [CANDESARTAN CILEXETIL], the Activity entry (in the data set with COS-7 [1]; with COS-7 [2]; in data set [3]) was “Non-Toxic” throughout.

As for `CCOc1nc2cccc(C(=O)O)c2n1Cc1ccc(-c2ccccc2-c2nnn[nH]2)cc1` [CANDESARTAN], the Activity entry with COS-7 [1] was “Non-Toxic”; in data set [4], 42%; with COS-7 [2] it was “Non-Toxic”; in data set [3] it was “Non-Toxic”.

`CCCc1nc2cccc(C(=O)O)c2n1Cc1ccc(-c2ccccc2C(=O)O)cc1`: the Activity entry in the data set with COS-7 [1] is given as “Non-Toxic”; in data set [4], 12%; in the data set with COS-7 [2] it was “Non-Toxic”; in data set [3] it was “Non-Toxic”. In addition, the inhibition result in data set [5] and in data set [6] was “inactive” throughout.

Regarding `CCCc1nc2c(C(=O)OC)cccc2n1Cc1ccc(-c2ccccc2C(=O)OC)cc1`, the Activity result in the data set on COS-7 [1] is “Non-Toxic”; in data set [4], 83%; in the data set with COS-7 [2] it was 20%; in data set [3] it was “Non-Toxic”; in data set [8] it was 50%. Moreover, the inhibition result in data set [5] was “Active”. Also, in data set [6], the inhibition result is “inactive”.

Regarding `CCc1ccc(CCOc2ccc(CC3SC(=O)NC3=O)cc2)nc1` (centres undefined) [PIOGLITAZONE], the Activity entry (in the data set on COS-7 [1]; in the data set on COS-7 [2]; in data set [3]) was “Non-Toxic” in each case.

For `CCCCc1nc(Cl)c(CO)n1Cc1ccc(-c2ccccc2-c2nn[nH]n2)cc1` [LOSARTAN], the Activity result (in the data set on COS-7 [1]; in the data set with COS-7 [2]; in data set [3]) was “Non-Toxic” each time.

These data come from ChEMBL document CHEMBL4765286, “Identification and development of non-cytotoxic cell death modulators: Impact of sartans and derivatives on PPARγ activation and on growth of imatinib-resistant chronic myelogenous leukemia cells” (Eur J Med Chem, 2020).
